Assay outcomes deposited in PubChem BioAssay by several laboratories.
RanGTP-Impb inh: inhibitors of RanGTP-importin-beta interaction, primary screen, biochemical, FRET, CFP-Ran, YFP-importin-beta, homogeneous; inhibition, % (test concentration not listed); cell-free CFP-Ran/YFP-importin-beta FRET ratio; actives 1.1% (n = 300,000);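 active = more than half of the replicate wells show a fall in the fluorescence ratio signal beyond about 16%, limit read from the data, passing the limit was not always enough; inconclusive = exactly half of the replicate wells pass the set limit; inactive = fewer than half of replicates pass the limit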;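 also: 0% = DMSO wells and 100% = Ran loaded with GDP instead of GTP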
Runt-SMMHC FRET: inhibitors of RUNX1 Runt–CBFb-SMMHC binding, primary screen, biochemical, FRET, Cerulean-Runt, Venus-CBFb-SMMHC, uHTS; Runt-related transcription factor 1 (Homo sapiens) + Core-binding factor subunit beta …; Cerulean-Runt/Venus-CBFb-SMMHC FRET ratio 530/480, 1 h; inhibition, % at 20 µM; actives 0.74% (n = 220,000);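 active = mean inhibition across duplicate retests at 20 µM reaching about 50%, limit read from the data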;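 also: 0% = DMSO wells and 100% = wells with excess untagged CBFb-SMMHC; inhibitors lower the FRET ratio by blocking Runt binding to CBFb-SMMHC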
Target sequence (Q01196 whole entry, looked up): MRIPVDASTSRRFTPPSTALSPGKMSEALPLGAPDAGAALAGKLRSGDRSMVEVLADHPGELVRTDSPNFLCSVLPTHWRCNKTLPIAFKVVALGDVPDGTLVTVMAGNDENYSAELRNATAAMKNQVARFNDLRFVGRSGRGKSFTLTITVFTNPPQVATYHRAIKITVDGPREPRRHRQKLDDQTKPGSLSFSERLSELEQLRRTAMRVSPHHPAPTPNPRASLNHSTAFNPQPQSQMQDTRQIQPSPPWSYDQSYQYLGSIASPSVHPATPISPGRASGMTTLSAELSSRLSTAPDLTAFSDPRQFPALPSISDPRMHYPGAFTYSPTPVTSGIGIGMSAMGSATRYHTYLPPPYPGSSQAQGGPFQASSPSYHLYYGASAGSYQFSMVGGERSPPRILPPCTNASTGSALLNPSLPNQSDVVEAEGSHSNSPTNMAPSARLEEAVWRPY
Target sequence (Q13951 whole entry, looked up): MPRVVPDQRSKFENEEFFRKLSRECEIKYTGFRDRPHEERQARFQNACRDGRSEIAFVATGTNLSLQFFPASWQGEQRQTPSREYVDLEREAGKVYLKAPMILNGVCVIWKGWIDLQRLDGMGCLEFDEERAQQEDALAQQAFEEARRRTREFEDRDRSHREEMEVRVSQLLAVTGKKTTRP
Hck-Nef inh: inhibitors of Nef-activated human Hck kinase, primary screen, biochemical, Z-Lyte FRET, 384-well, Hck-YEEI | Recombinant Hck-YEEI plus Nef, Z-Lyte FRET kinase assay | AID 463187, 2010 | actives 0.68% (n = 220,000) | inhibition, % at 20 µM | Tyrosine-protein kinase HCK (Homo sapiens), P08631;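 active = Hck-Nef kinase inhibition above about 50%, limit read from the data; inactive = inhibition below that limit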;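 also: 0% = DMSO with Hck plus Nef and 100% = Hck alone without Nef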
Runt-CBFb FRET: inhibitors of RUNX1 Runt–CBFb binding, primary screen, biochemical, FRET, Cerulean-Runt, Venus-CBFb, uHTS | Runt-related transcription factor 1 (Homo sapiens) + Core-binding factor subunit beta … | Cerulean-Runt/Venus-CBFb FRET ratio 530/480, 1 h | inhibition, % at 20 µM | actives 0.46% (n = 220,000) | AID 1496, 2009;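 active = inhibition over about 50% at 20 µM in the single-dose screen, limit read from the data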;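 also: 0% = DMSO wells and 100% = excess unlabeled CBFb competitor control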
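test system = Cerulean-Runt domain fusion protein, energy donor | probe or stimulus = Venus-CBFb binding partner, 100 nM | incubation = two 1 h room-temperature incubations shielded from light | detection = fluorescence energy transfer, 422 nm excitation, 530/480 nm emission | measure = loss of energy transfer signal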
Hck Nef conf: retest of Hck:Nef kinase inhibitor hits, confirmation, biochemical, Z-Lyte FRET, 384-well, p-Tyr peptide counterscreen; shares compounds with Hck-Nef inh; Recombinant Hck-YEEI:Nef, Z-Lyte FRET kinase assay; calls only at 10 µM; actives 28% (n = 1,300);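 active = average inhibition of at least 50%, with Z-scores no higher than 3 in both the phospho-tyrosine peptide and fluorescence counterscreens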
* marks the source's active call; other numbers are inactive results; i = inactive; ? = inconclusive; · = no result given; + = active, no number. Shown are actives, neighbours in structure and some others; about 1.8% of the full set was active somewhere.

SMILES	RanGTP-Impb inh	Runt-SMMHC FRET	Hck-Nef inh	Runt-CBFb FRET	Hck Nef conf
CCc1ccc(NC(=S)N2CCCCCCC2)cc1	0	4	15	-2	·
Cc1ccc(NC(=O)C2CC(O)CN2C(=O)OCc2ccccc2)c(C)c1 (configuration not stated)	0	·	·	·	·
Cc1ccc(S(=O)(=O)N2CCOCC2)cc1C(=O)OC(C)C(=O)c1ccccc1 (configuration not stated)	2	·	·	·	·
O=C(c1ccccc1)c1ccc2nc(Nc3ccccc3)c3nncn3c2c1	1	-65	68*	0	i
Cc1ccc(S(=O)(=O)/C(=C\N(C)C)c2cnc(Cl)s2)cc1	-3	15	13	4	·
Cc1cccc(-n2cnc3c(sc4nc(N5CCOCC5)c5c(c43)CCCC5)c2=O)c1	0	2	6	-5	·
O=C(COc1ccc(/C=N/NC(=O)c2cc3ccccc3o2)cc1Cl)Nc1ccccc1	-3	0	86*	-1	+
Oc1cc2c(cc1C(c1ccc(Cl)c(Cl)c1)N1CCCC1)OCO2 (configuration not stated)	2	22	70*	8	i
CCOCCCNC(=O)c1cc2c(=O)n3cccc(C)c3nc2s1	-1	·	·	·	·
CC(=O)c1cccc(NC(=O)CC2S/C(=N/N=C/c3ccccc3)NC2=O)c1 (configuration not stated)	3	-2	53*	-3	i
COc1cccc(=O)c2c(C)n(-c3cc(C)cc(C)c3)c(C)c12	-17	-3	2	2	·
N=C1S/C(=C\c2ccc(-c3ccccc3C(=O)O)o2)C(=O)N1c1ccc2c(c1)OCO2	-10	-26	85*	-7	+
N#C/C(=C\c1coc2ccc(O)cc2c1=O)C(=O)Nc1nc2ccccc2s1	-83	-266	64*	-167	i
CC/C=C/C(=O)N1CC2(CC(c3cccc(NC(=O)CC(c4ccccc4)c4ccccc4)c3)=NO2)C[C@@H]1C(N)=O (some centres not stated)	3	-15	53*	-3	i
CC(C)[C@H]1CN(C)CCN1Cc1cn(C)nc1-c1cccc(Cl)c1	-3	3	6	-2	·
Cc1cccn2c(=O)c3cc(C(=O)O)n(C)c3nc12	-1	28	52*	12	i
O=C(Nc1ccc(-c2cnco2)cc1)c1ccccc1	1	-3	-2	2	·
COc1ccc2[nH]c(O)c(N=NC(=O)Cc3cccs3)c2c1	0	-2	51*	-3	i
O=C(Cn1c2ccccc2c(=O)c2ccccc21)N/N=C/c1cc([N+](=O)[O-])ccc1N1CCCCCC1	-4	-91	81*	-44	+
COc1cc(-c2ccc(Nc3ccccc3C(=O)O)c(OC)c2)ccc1Nc1ccccc1C(=O)O	·	-8	94*	17	+
Cc1[nH]n(-c2ccccc2)c(=O)c1C=Nc1ccc2[nH]c(=O)[nH]c2c1	2	-11	1	-1	·
CCOc1cc(C2c3c(oc4ccccc4c3=O)C(=O)N2c2nccs2)ccc1O (configuration not stated)	-2	2	85*	0	i
N#C/C(=C\c1ccc(OC(=O)c2ccc(Cl)s2)cc1)c1nc2ccccc2[nH]1	2	-66	56*	-60	+
Cc1ccc(C)c(NC(=O)Cn2nc(-c3ccccc3)nc2-c2ccccc2)c1	-1	-7	59*	-3	i
Nc1cc(=O)[nH]c(SCC(=O)Nc2cccc(Cl)c2)n1	?	1	-1	0	·
SMILES	RanGTP-Impb inh	Runt-SMMHC FRET	Hck-Nef inh	Runt-CBFb FRET	Hck Nef conf
CCOC(=O)N/N=C/c1ccc(N(CC)CC)cc1O	3	1	7	2	·
Cc1cnc(C(=O)N2CCCC(C(=O)c3ccc(Cl)cc3C)C2)cn1 (configuration not stated)	5	-2	-10	-1	·
CCN(CC)c1ccc2c(Cl)cc(=O)oc2c1	74*	-20	66*	40	·
O/N=C/c1cn(-c2ccccc2)nn1	-2	1	24	0	·
COc1ccc(Cc2nnc(NS(=O)(=O)c3ccc(Cl)cc3)s2)cc1OC	2	2	24	-2	·
O=C(COc1ccc2ccc(=O)oc2c1)NC1CCCC1	3	·	·	·	·
CCc1ccc2nc(NC(=O)c3ccc4c(=O)[nH]c(CN5CCOCC5)nc4c3)sc2c1	6	-10	109*	-12	+
NC(=O)CC(NC(=O)Cc1ccc(Br)cc1)c1ccc(NCCc2ccc(F)cc2)c([N+](=O)[O-])c1 (configuration not stated)	-1	-14	50*	-6	i
Cc1cccc(Cc2nnc(CCC(=O)N(C)Cc3ccncc3C)o2)c1	?	-11	84*	-3	i
COc1ccccc1C(=O)Nc1ccc(-c2nnn(CC(=O)NCc3ccco3)n2)cc1	2	-3	51*	0	i
CC(C)CCC(=O)N1CCOC1=O	3	·	·	·	·
COC(=O)c1ccc(NC(=S)NNC(=O)c2ccccc2)cc1	0	1	24	19	·
C=CCn1c(NS(=O)(=O)c2ccccc2)c(S(=O)(=O)c2ccc(C)cc2)c2nc3ccccc3nc21	76*	4	83*	1	i
CCN1CCN(Cc2ccc(NC(=O)c3ccc(C)c(NC(=O)c4ccc5n[nH]nc5c4)c3)cc2C(F)(F)F)CC1	-2	1	76*	1	+
Cc1ccc(-c2csc3ncnc(Nc4ccc(C(=O)O)cc4)c23)cc1	-9	-1	55*	-3	i
O=C(CSc1nnc(-c2ccco2)c(-c2ccco2)n1)c1ccccc1	?	·	69*	·	i
N#Cc1cc2c(=O)n3ccccc3nc2n(CCCn2ccnc2)c1=N	140*	40	55*	12	i
Cc1ccc(CN2CCNC(=O)C2CC(=O)N(C)C2CCCCC2)cc1 (configuration not stated)	-3	·	·	·	·
CC(=O)Nc1ccc(/C=C2\Sc3ccccc3C2=O)cc1	4	-3	11	-4	·
Cc1nc2ccc(NC(=O)c3cc(S(=O)(=O)N(C)c4ccccc4)ccc3Cl)cc2s1	0	-7	52*	-5	+
